As a reminder, the IC50 is the midpoint of a concentration-inhibition curve. In general, MIC refers to the lowest concentration that inhibits growth of the organism.

Values after ≈ are worked out from the molar mass of the structure shown.

Among the data in ChEMBL document CHEMBL4425163, “Structure elucidation of anti-methicillin resistant Staphylococcus aureus (MRSA) flavonoids from balsam poplar buds” (Bioorg Med Chem, 2016) are IC50 and MIC values, retold here.

The nature of test [1]: Cytotoxicity against human WS1 cells by resazurin reduction assay. In kind it is cell-based. Conditions: Homo sapiens, WS1. In short, it runs like this: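 WS1 human fibroblast line; resazurin reduction test, slightly modified from an earlier method. Etoposide served as positive control.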
In general terms: Alamar Blue is a resazurin reagent that responds to reducing activity.

Test [2] has as its system Staphylococcus aureus. Kind of test: Antibacterial activity against methicillin resistant Staphylococcus aureus clinical isolate 4 incubated for 7 to 14 days by microdilution resazurin assay. For orientation: Dilution methods test growth across graded concentrations, often in twofold steps.
Test [3] has as its system Staphylococcus aureus. The test can be described thus: Antibacterial activity against methicillin resistant Staphylococcus aureus clinical isolate 1 incubated […] by microdilution resazurin assay. In kind it is functional. The note with it: Staphylococcus aureus, isolate 1; read-out: MIC.
Test [4] concerns Staphylococcus aureus. The test can be described thus: Antibacterial activity against Staphylococcus aureus ATCC 25923 incubated […] by microdilution resazurin assay. Format: functional. The note with it: Staphylococcus aureus, ATCC 25923; read-out: MIC.
Test [5] has as its system Staphylococcus aureus. Kind of test: Antibacterial activity against methicillin resistant Staphylococcus aureus clinical isolate 2 incubated […] by microdilution resazurin assay. In kind it is functional. Conditions: Staphylococcus aureus, isolate 2; read-out: MIC.
The subject of test [6] is Staphylococcus aureus. Kind of test: Antibacterial activity against methicillin resistant Staphylococcus aureus clinical isolate 8 incubated […] by microdilution resazurin assay. Format: functional. The note with it: Staphylococcus aureus, isolate 8; read-out: MIC.
In test [7] the test system is Staphylococcus aureus. The test can be described thus: Antibacterial activity against methicillin resistant Staphylococcus aureus clinical isolate 9 incubated […] by microdilution resazurin assay. Format: functional. Conditions: Staphylococcus aureus, isolate 9; read-out: MIC.
Test [8] relates to Staphylococcus aureus. The test can be described thus: Antibacterial activity against methicillin resistant Staphylococcus aureus clinical isolate 6 incubated […] by microdilution resazurin assay. Format: functional. The note with it: Staphylococcus aureus, isolate 6; read-out: MIC.
For test [9], the system named is Staphylococcus aureus. The test can be described thus: Antibacterial activity against methicillin resistant Staphylococcus aureus clinical isolate 5 incubated […] by microdilution resazurin assay. In kind it is functional. Conditions: Staphylococcus aureus, isolate 5; read-out: MIC.
For test [10], the system named is Staphylococcus aureus. The test can be described thus: Antibacterial activity against methicillin resistant Staphylococcus aureus clinical isolate 7 incubated […] by microdilution resazurin assay. In kind it is functional. The note with it: Staphylococcus aureus, isolate 7; read-out: MIC.
In test [11] the test system is Staphylococcus aureus. Kind of test: Antibacterial activity against methicillin resistant Staphylococcus aureus clinical isolate 10 incubated […] by microdilution resazurin assay. Format: functional. The note with it: Staphylococcus aureus, isolate 10; read-out: MIC.
Test [12] concerns Staphylococcus aureus. Kind of test: Antibacterial activity against methicillin resistant Staphylococcus aureus clinical isolate 3 incubated for 7 to 14 days by microdilution resazurin assay.

Take `COc1ccc(CCC(=O)c2c(O)cc(O)c3c2O[C@H](c2ccc(O)cc2)CC3)cc1`: the IC50 in test [1] is greater than 10 µM. The minimum inhibitory concentration (MIC) in test [2], in test [3], in test [4], in test [5], in test [6] and in test [7] was greater than 50 µM each time. Also, the MIC in test [8], in [9], in [10], in test [11] and in test [12] was greater than 50 µM throughout.
With `O=C(CCc1ccccc1)c1c(O)cc(O)c(C/C=C/c2ccc(O)cc2)c1O`, in test [1], the IC50 is greater than 10 µM. The MIC came out at 6 µM (≈ 2.34 µg/mL) in [2]; 6 µM (≈ 2.34 µg/mL) in test [3]; 6 µM (≈ 2.34 µg/mL) in test [4]; 6 µM (≈ 2.34 µg/mL) in test [5]; 3 µM (≈ 1.17 µg/mL) in test [6]; 3 µM (≈ 1.17 µg/mL) in [7]. Moreover, the minimum inhibitory concentration (MIC) in test [8] turned out to be 50 µM (≈ 19.5 µg/mL); in [9], 3 µM (≈ 1.17 µg/mL); in test [10], 6 µM (≈ 2.34 µg/mL); in test [11], 6 µM (≈ 2.34 µg/mL); in test [12], 6 µM (≈ 2.34 µg/mL).
In turn, `O=C(CCc1ccc(O)cc1)c1c(O)cc(O)c2c1O[C@@H](c1ccc(O)cc1)[C@H](C/C=C/c1ccc(O)cc1)C2` came in with an IC50 in test [1] greater than 10 µM. Further, the MIC is 25 µM (≈ 13.5 µg/mL) in [2]; 25 µM (≈ 13.5 µg/mL) in test [3]; 13 µM (≈ 7 µg/mL) in test [4]; 13 µM (≈ 7 µg/mL) in test [5]; 13 µM (≈ 7 µg/mL) in test [6]; 13 µM (≈ 7 µg/mL) in [7]. The MIC in test [8] is 13 µM (≈ 7 µg/mL); in test [9], 13 µM (≈ 7 µg/mL); in test [10], 6 µM (≈ 3.23 µg/mL); in test [11] it was 13 µM (≈ 7 µg/mL); in [12], 13 µM (≈ 7 µg/mL).
Turning to `COc1cc(O)c(C(=O)CCc2ccc(O)cc2)c2c1CCC(c1ccc(O)cc1)O2` (stereo not drawn), the IC50 in [1] was greater than 10 µM. The MIC in [2] is greater than 50 µM; in [3] it was greater than 50 µM; in test [4], greater than 50 µM; in test [5] it was 50 µM (≈ 21 µg/mL); in [6], greater than 50 µM; in [7] it was greater than 50 µM. For the same molecule, the MIC in test [8] is 50 µM (≈ 21 µg/mL); in [9], greater than 50 µM; in test [10], 50 µM (≈ 21 µg/mL); in test [11], greater than 50 µM; in test [12] it was greater than 50 µM.
`COc1ccc(CCC(=O)c2c(O)cc(O)c(C/C=C/c3ccc(O)cc3)c2O)cc1`: in test [1], the IC50 was greater than 10 µM. Besides, the MIC in [2] is 13 µM (≈ 5.47 µg/mL); in [3], 50 µM (≈ 21 µg/mL); in test [4], greater than 50 µM; in test [5], 25 µM (≈ 10.5 µg/mL); in [6], 25 µM (≈ 10.5 µg/mL); in [7] it was 25 µM (≈ 10.5 µg/mL). In addition, the minimum inhibitory concentration (MIC) in test [8] was 25 µM (≈ 10.5 µg/mL); in [9], 13 µM (≈ 5.47 µg/mL); in test [10], 25 µM (≈ 10.5 µg/mL); in test [11], 25 µM (≈ 10.5 µg/mL); in test [12] it was 13 µM (≈ 5.47 µg/mL).
Regarding `O=C(CCc1ccc(O)cc1)c1c(O)cc(O)c2c1O[C@H](c1ccc(O)cc1)[C@@H](C/C=C/c1ccc(O)cc1)C2`, the IC50 in [1] is greater than 10 µM. Besides, the MIC in [2] came out at 3 µM (≈ 1.62 µg/mL); in test [3], 3 µM (≈ 1.62 µg/mL); in test [4], 6 µM (≈ 3.23 µg/mL); in [5], 3 µM (≈ 1.62 µg/mL); in [6], 3 µM (≈ 1.62 µg/mL); in test [7], 3 µM (≈ 1.62 µg/mL). The MIC in test [8], in test [9], in [10], in [11] and in test [12] was 3 µM (≈ 1.62 µg/mL) each time.
With `COc1cc(O)c(C(=O)CCc2ccc(O)cc2)c(O)c1C/C=C/c1ccc(O)cc1`, the IC50 in [1] is greater than 10 µM. The MIC in [2] is 50 µM (≈ 21 µg/mL); in test [3] it was greater than 50 µM; in test [4] it was greater than 50 µM; in test [5], 50 µM (≈ 21 µg/mL); in test [6] it was 50 µM (≈ 21 µg/mL); in [7] it was greater than 50 µM. The MIC in [8], in test [9], in test [10], in test [11] and in test [12] was 50 µM (≈ 21 µg/mL) in each case.
In turn, `COc1ccc(CCC(=O)c2c(O)cc(O)c3c2O[C@@H](c2ccc(O)cc2)CC3)cc1` displayed an IC50 in test [1] greater than 10 µM. The MIC in test [2] is 25 µM (≈ 10.5 µg/mL); in [3], 13 µM (≈ 5.47 µg/mL); in test [4] it was 25 µM (≈ 10.5 µg/mL); in [5], 13 µM (≈ 5.47 µg/mL); in test [6], 13 µM (≈ 5.47 µg/mL); in test [7] it was 13 µM (≈ 5.47 µg/mL). Also, the MIC in test [8] is 25 µM (≈ 10.5 µg/mL); in test [9], 13 µM (≈ 5.47 µg/mL); in [10] it was 13 µM (≈ 5.47 µg/mL); in test [11], 25 µM (≈ 10.5 µg/mL); in test [12], 13 µM (≈ 5.47 µg/mL).
Turning to `COc1ccc(CCC(=O)c2c(O)c3c(c4c2OC(c2ccc(O)cc2)C(C/C=C/c2ccc(O)cc2)C4)OC(c2ccc(O)cc2)C(C/C=C/c2ccc(O)cc2)C3)cc1` (racemic), in test [1], the IC50 is greater than 10 µM. The MIC in test [2], in [3], in [4], in [5], in [6] and in test [7] was greater than 50 µM each time. Moreover, the MIC in [8], in test [9], in test [10], in test [11] and in [12] was greater than 50 µM in each case.
